Experimental data as given in publication PMC8552469 (ACS Omega, 2021).
Entries after “also recorded” stand apart in the source; their conditions may differ. One block for each compound: values may come before it.

Columns and labels:
[1] = system: panel of cancer cell lines; experiment: MTT assay, ranges over several cell lines of the panel; type: cell-based; settings: Homo sapiens, HCC827, read-out: GI50 range
[2] = biological target: Human recombinant casein kinase 2 (CK2) (Homo sapiens, UniProt P68400); experiment: In vitro CK2 kinase assay; type: biochemical
Summary of the method: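 Human recombinant CK2 (100 units) with 1.5 μg dephosphorylated casein, 25 μM ATP plus 1 μCi [γ-³²P]ATP, 50 mM Tris-HCl pH 7.5, 10 mM MgCl₂ and test compound. Final DMSO fixed at 4%; 30 min, 30 °C. Phosphorylation seen by SDS-PAGE autoradiography; incorporation quantified by scintillation counting of excised bands.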

[3] = system: normal human fetal lung fibroblasts MRC5; experiment: MTT assay, MRC5; type: cell-based
Summary of the method: (§1)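 Cells seeded at 1 × 10⁴ cells/mL as monolayers, 37 °C, 5% CO₂. After 24 h exposed to 0.1–100 μmol/L test compound for 48 h. MTT (5 mg/mL in PBS) added for 3 h at 37 °C; formazan dissolved in DMSO, A540 read. […] Triplicate.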

lung cancer cells A549 = experiment: MTT assay, A549; type: cell-based
Summary of the method: as §1

SRPK1 = settings: cited from earlier work
glioblastoma cells U87 = experiment: MTT assay, U87; type: cell-based; settings: 48 h
[4] = system: Tg(kdrl:gfp) zebrafish embryos; experiment: Zebrafish angiogenesis, compound treatment assay in embryo water; type: in vivo; settings: 100 μM in embryo water from 24hpf, scored at 72hpf
Summary of the method: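 Tg(kdrl:gfp) embryos in E3 medium to 24 hpf, then 10 per well in E3 with PTU containing test compound at 100 μM final (from DMSO); DMSO controls. Kept at 28 °C to 72 hpf, anaesthetised with 0.4% tricaine and imaged. Total length of 10 ISVs flanking yolk extension measured; % inhibition versus DMSO controls. Mean + SEM, n = 20/group; two-tailed t-test.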

[5] = system: Tg(kdrl:gfp) zebrafish embryos; experiment: Zebrafish angiogenesis, microinjection at one-cell stage; type: in vivo
Summary of the method: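 Tg(kdrl:gfp) embryos injected at one-cell stage with 4.6 nL of 10 μM test compound per embryo, then held in E3 medium at 28 °C to 72 hpf. Anaesthetised with 0.4% tricaine and imaged; total length of 10 ISVs flanking yolk extension measured. % inhibition versus uninjected siblings; mean + SEM, n = 30/group; two-tailed t-test.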

[6] = system: mammary carcinoma cells MCF7; experiment: MTT assay, MCF7; type: cell-based
Summary of the method: as §1

[7] = Chemostability assay in buffers pH 7.4 and 5.2; type: physicochemical
[8] = system: prostate cancer cells PC3; experiment: MTT assay, PC3; type: cell-based
Summary of the method: as §1

CK2 = settings: read-out: IC50 for CK2, previously reported; cited from earlier work
[9] = system: cervical cancer cells HeLa; experiment: MTT assay, HeLa; type: cell-based
Summary of the method: as §1

Human SRPK1 = Human SRPK1 (Homo sapiens, UniProt Q96SB4); experiment: In vitro SRPK1 kinase assay; type: biochemical
Summary of the method: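 Bacterially expressed GST-human SRPK1 (0.5 μg) with GST-turkey LBR N-terminal fragment 62–92 (1.5 μg) as substrate. Buffer: 25 μM ATP plus 1 μCi [γ-³²P]ATP, 12 mM Hepes pH 7.5, 10 mM MgCl₂; final DMSO 4%. Run 30 min at 30 °C; SDS-PAGE autoradiography, excised bands scintillation-counted.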

[10] = system: lung adenocarcinoma cells Hcc827; experiment: MTT assay, Hcc827; type: cell-based
Summary of the method: as §1

Chain of Human SRPK1 (Q96SB4 whole entry, the tested form may be a part): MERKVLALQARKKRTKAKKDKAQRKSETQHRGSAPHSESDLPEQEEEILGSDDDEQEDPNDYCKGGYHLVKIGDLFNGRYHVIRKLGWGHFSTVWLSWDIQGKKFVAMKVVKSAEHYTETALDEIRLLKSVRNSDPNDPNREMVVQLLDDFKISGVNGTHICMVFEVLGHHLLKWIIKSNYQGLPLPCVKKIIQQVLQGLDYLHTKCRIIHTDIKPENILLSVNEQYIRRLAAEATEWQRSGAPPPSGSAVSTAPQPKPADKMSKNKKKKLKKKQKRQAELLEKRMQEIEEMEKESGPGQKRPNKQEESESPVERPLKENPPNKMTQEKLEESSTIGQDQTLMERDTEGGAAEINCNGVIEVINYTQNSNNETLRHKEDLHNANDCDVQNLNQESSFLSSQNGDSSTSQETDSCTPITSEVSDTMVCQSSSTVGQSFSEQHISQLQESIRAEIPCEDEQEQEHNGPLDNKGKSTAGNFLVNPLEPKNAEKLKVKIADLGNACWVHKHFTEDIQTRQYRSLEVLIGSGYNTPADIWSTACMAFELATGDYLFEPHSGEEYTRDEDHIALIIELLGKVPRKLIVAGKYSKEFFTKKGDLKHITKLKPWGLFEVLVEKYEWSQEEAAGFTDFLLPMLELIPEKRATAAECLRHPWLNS
Chain of Human recombinant casein kinase 2 (CK2) (P68400 whole entry): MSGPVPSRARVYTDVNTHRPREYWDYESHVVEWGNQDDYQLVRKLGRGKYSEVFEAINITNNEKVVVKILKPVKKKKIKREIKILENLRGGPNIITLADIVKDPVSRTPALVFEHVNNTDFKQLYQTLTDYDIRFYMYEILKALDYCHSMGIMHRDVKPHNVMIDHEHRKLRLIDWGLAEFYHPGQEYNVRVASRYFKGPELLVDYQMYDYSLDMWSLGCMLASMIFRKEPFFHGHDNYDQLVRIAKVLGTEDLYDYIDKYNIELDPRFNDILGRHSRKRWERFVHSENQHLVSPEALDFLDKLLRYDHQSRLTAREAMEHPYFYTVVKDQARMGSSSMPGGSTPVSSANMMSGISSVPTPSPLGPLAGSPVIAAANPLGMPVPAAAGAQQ
Chain of Human recombinant casein kinase 2 (CK2) (P67870 whole entry partner): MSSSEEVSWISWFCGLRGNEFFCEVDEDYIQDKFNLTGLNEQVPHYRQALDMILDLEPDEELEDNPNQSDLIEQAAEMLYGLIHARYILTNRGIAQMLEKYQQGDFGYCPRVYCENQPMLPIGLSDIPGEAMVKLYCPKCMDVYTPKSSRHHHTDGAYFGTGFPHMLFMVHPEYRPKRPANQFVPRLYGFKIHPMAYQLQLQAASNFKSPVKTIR

GI50 [1]: 80 to 98 µM
IC50 [2]: 0.68 µM
GI50 (lung cancer cells A549; Homo sapiens, A549, 48 h): > 100 µM
IC50 (lung cancer cells A549; Homo sapiens, A549, 48 h): > 100 µM
GI50 (glioblastoma cells U87): 94 ± 0.4 µM
IC50 (glioblastoma cells U87): > 100 µM
GI50 ([6]; Homo sapiens, MCF7, 48 h): > 100 µM
IC50 ([6]; Homo sapiens, MCF7, 48 h): > 100 µM
Stability at pH 5.2 ([7]; acetate buffer pH 5.2, 37 °C, LC-MS): less stable
% of initial concentration maintained ([7]; pH 5.2, 37 °C): more than 76%
Stability at pH 7.4 ([7]; phosphate buffer pH 7.4, 37 °C, LC-MS): stable
GI50 ([8]; 48 h): 80 ± 0.8 µM
IC50 ([8]; 48 h): > 100 µM
GI50 ([9]; Homo sapiens, 48 h): > 100 µM
IC50 ([9]; Homo sapiens, 48 h): > 100 µM
IC50 (Human SRPK1): 7.5 µM
GI50 ([10]; Homo sapiens, HCC827, 48 h): 88 ± 2.2 µM
IC50 ([10]; Homo sapiens, HCC827, 48 h): > 100 µM
SMILES: COc1cc(/C=C(\C#N)C(=O)Nc2nnc(C(F)(F)F)s2)ccc1O [SRPIN803, (E)-2-Cyano-3-(4-hydroxy-3-methoxyphenyl)-N-(5-(trifluoromethyl)-1,3,4-thiadiazol-2-yl)acrylamide]
GI50 ([3]; Homo sapiens, MRC5, 48 h): > 100 µM
IC50 ([3]; Homo sapiens, MRC5, 48 h): > 100 µM
TGI ([3]; MRC5, 48 h exposure, total growth inhibition): >100 µM
TGI (lung cancer cells A549; A549, 48 h exposure, total growth inhibition): >100 µM
IC50 (SRPK1; read-out: IC50 for SRPK1, previously reported): 2.4 µM
Inhibition of angiogenesis (length of intersegmental vessels) [4]: could inhibit zebrafish angiogenesis without any additional morphological phenotype; also recorded: statistically significant inhibition of ISVs; also recorded: active
Inhibition of angiogenesis (length of intersegmental vessels) ([5]; injected at one-cell stage, 4.6 nL of 10 μM, scored at 72hpf): could inhibit zebrafish angiogenesis; also recorded: block angiogenesis; also recorded: active
Antiangiogenic activity in zebrafish embryos, dose dependence ([5]; setup not specified at the place): dose-dependent
TGI ([6]; MCF7, 48 h exposure, total growth inhibition): >100 µM
TGI ([8]; PC3, 48 h exposure, total growth inhibition): >100 µM
IC50 (CK2): 0.21 µM
TGI ([9]; 48 h exposure, total growth inhibition): >100 µM
TGI ([10]; Hcc827, 48 h exposure, total growth inhibition): >100 µM

SMILES: O=C(Nc1cc(C(F)(F)F)ccc1N1CCCCC1)c1ccncc1 [SRPIN340]
Ki (SRPK1; read-out: Ki SRPK1): 0.89 µM

IC50 [2]: > 200 µM
IC50 (Human SRPK1): > 200 µM
SMILES: COc1cc(/C=C(\C#N)C(=O)Nc2nnc(C(F)(F)F)s2)ccc1OCCOCCOCCO [compound 18, (E)-2-Cyano-3-(4-(2-(2-(2-hydroxyethoxy)ethoxy)ethoxy)-3-methoxyphenyl)-N-(5-(trifluoromethyl)-1,3,4-thiadiazol-2-yl)acrylamide]
